ChEMBL document CHEMBL1821586, “Identification and biological activities of new taccalonolide microtubule stabilizers” (J Med Chem, 2011)
Active and inactive are the calls of the source. The calls are words filed in the database; no cut-off is given here.

Columns and labels:
Mus musculus [1] = assay: Toxicity in B6C3F1 mouse allografted with mouse 16/C cells assessed as mean body weight loss at 40 mg/kg, iv administered on days 1,4,6 and day 8 or 9 (reference value: -2.2%); assay type: organism-based; set-up: dose 40 mg/kg, route intravenous; settings: in vivo
[2] = Antitumor activity against mouse 16/C cells allografted in mouse B6C3F1 assessed as gross log cell killing at 40 mg/kg, iv administered on days 1,4,6 and day 8 or 9 relative to control; assay type: functional
Procedure, shortened: (§1)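 Mammary 16/C tumor fragments implanted bilaterally s.c. in female B6C3F1 mice on day 0, 5 mice/group. Taccalonolides in 50% DMSO:50% Cremophor stock, diluted with sterile water, given i.v. in 0.2 ml on days 1, 4, 6, plus one dose 2–3 days later (A, N) or further doses days 8, 9, 11 (E). Tumor mass = length × width²/2, measured 2–3 times weekly. Gross log cell kill = (T-C)/3.32 × Td, with T-C the days to 1000 mg.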

HeLa [3] = assay: Induction of interphase microtubule bundling in human HeLa cells at 3.5 uM after 18 hrs by indirect immunofluorescence analysis; assay type: cell-based
[4] = Antitumor activity against mouse 16/C cells allografted in mouse B6C3F1 assessed as delay in tumor growth at 40 mg/kg, iv administered on days 1,4,6 and day 8 or 9 relative to control; assay type: functional
Procedure, shortened: (§2)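 Mammary 16/C fragments implanted s.c. bilaterally in female B6C3F1 mice on day 0, 5 mice/group, IV dosing in 0.2 ml. Tumors measured 2–3 times weekly. T-C = median days for treated vs control tumors to reach 1000 mg. Gross log cell kill = (T-C)/3.32×Td, with Td the doubling time from a log-linear fit of control tumor growth.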

HeLa [5] = assay: Inhibition of beta tubulin in human HeLa cells assessed asultiple abnormal mitotic spindle formation at 3.5 uM after 18 hrs by immunofluorescence analysis; assay type: cell-based
HeLa [6] = assay: Antiproliferative activity against human HeLa cells after 48 hrs by SRB assay; assay type: functional, cell-based
Procedure, shortened: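 HeLa cells grown in BME with 10% FBS and 50 µg/ml gentamicin, drug-treated 48 h, proliferation read by SRB assay.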

HeLa [7] = assay: Cell cycle arrest in human HeLa cells assessed as accumulation of cells at G2/M phase at 3.5 uM after 18 hrs by flow cytometric analysis; assay type: functional, cell-based
Procedure, shortened: (§3)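 DNA stained with propidium iodide (Krishan's reagent); DNA content measured by flow cytometry and plotted as PI intensity vs events.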

[8] = Antitumor activity against mouse 16/C cells allografted in mouse B6C3F1 assessed as decrease in tumor mass at 56 mg/kg, iv administered on days 1,4,6 and day 8 or 9 relative to control; assay type: functional
Procedure, shortened: (§4)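 Female B6C3F1 mice (mean 19.3 ± 1.0 g) carried bilateral s.c. Mammary 16/C tumor fragments implanted day 0, 5 mice/group. […] All were given IV in 0.2 ml. Tumor mass = L×W²/2, measured 2–3 times weekly. %T/C = treated/control median mass, zeros included, taken when control tumors reach ~700–1200 mg.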

[9] = Antitumor activity against mouse 16/C cells allografted in mouse B6C3F1 assessed as decrease in tumor mass at 40 mg/kg, iv administered on days 1,4,6 and day 8 or 9 relative to control; assay type: functional; procedure, shortened: as §4
[10] = Antitumor activity against mouse 16/C cells allografted in mouse B6C3F1 assessed as gross log cell killing at 56 mg/kg, iv administered on days 1,4,6 and day 8 or 9 relative to control; assay type: functional; procedure, shortened: as §1
[11] = Antitumor activity against mouse 16/C cells allografted in mouse B6C3F1 assessed as delay in tumor growth at 56 mg/kg, iv administered on days 1,4,6 and day 8 or 9 relative to control; assay type: functional; procedure, shortened: as §2
Mus musculus [12] = assay: Toxicity in B6C3F1 mouse allografted with mouse 16/C cells assessed as mean body weight loss at 56 mg/kg, iv administered on days 1,4,6 and day 8 or 9 (reference value: -2.2%); assay type: organism-based; set-up: dose 56 mg/kg, route intravenous; settings: in vivo
[13] = Toxicity in B6C3F1 mouse allografted with mouse 16/C cells assessed as lethality at 56 mg/kg, iv; assay type: organism-based; set-up: dose 56 mg/kg, route intravenous; settings: in vivo, read-out: Activity
HeLa [14] = assay: Induction of interphase microtubule bundling in human HeLa cells at 1.3 uM after 18 hrs by indirect immunofluorescence; assay type: cell-based
Mus musculus [15] = assay: Toxicity in B6C3F1 mouse allografted with mouse 16/C cells assessed as mean body weight loss at 36 mg/kg, iv administered on days 1,4,6 and day 8 or 9 (reference value: -2.2%); assay type: organism-based; set-up: dose 36 mg/kg, route intravenous; settings: in vivo
HeLa [16] = assay: Cell cycle arrest in human HeLa cells assessed as accumulation of cells at G2/M phase at 1.3 uM after 18 hrs by flow cytometric analysis; assay type: functional, cell-based; procedure, shortened: as §3
HeLa [17] = assay: Inhibition of beta tubulin in human HeLa cells assessed asultiple abnormal mitotic spindle formation at 1.3 uM after 18 hrs by immunofluorescence analysis; assay type: cell-based
[18] = Antitumor activity against mouse 16/C cells allografted in mouse B6C3F1 assessed as gross log cell killing at 36 mg/kg, iv administered on days 1,4,6 and day 8 or 9 relative to control; assay type: functional; procedure, shortened: as §1
[19] = Antitumor activity against mouse 16/C cells allografted in mouse B6C3F1 assessed as decrease in tumor mass at 20 mg/kg, iv administered on days 1,4,6 and day 8 or 9 relative to control; assay type: functional; procedure, shortened: as §4
[20] = Antitumor activity against mouse 16/C cells allografted in mouse B6C3F1 assessed as delay in tumor growth at 36 mg/kg, iv administered on days 1,4,6 and day 8 or 9 relative to control; assay type: functional; procedure, shortened: as §2
[21] = Antitumor activity against mouse 16/C cells allografted in mouse B6C3F1 assessed as gross log cell killing at 20 mg/kg, iv administered on days 1,4,6 and day 8 or 9 relative to control; assay type: functional; procedure, shortened: as §1
[22] = Antitumor activity against mouse 16/C cells allografted in mouse B6C3F1 assessed as delay in tumor growth at 20 mg/kg, iv administered on days 1,4,6 and day 8 or 9 relative to control; assay type: functional; procedure, shortened: as §2
Mus musculus [23] = assay: Toxicity in B6C3F1 mouse allografted with mouse 16/C cells assessed as mean body weight loss at 20 mg/kg, iv administered on days 1,4,6 and day 8 or 9 (reference value: -2.2%); assay type: organism-based; set-up: dose 20 mg/kg, route intravenous; settings: in vivo
[24] = Toxicity in B6C3F1 mouse allografted with mouse 16/C cells assessed as lethality at 20 mg/kg, iv administered on days 1,4,6 and day 8 or 9 measured after 12 days relative to control; assay type: organism-based; set-up: dose 20 mg/kg, route intravenous; settings: in vivo, read-out: Activity
Procedure, shortened: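 Female B6C3F1 mice, 5 per group, bore bilateral s.c. Mammary 16/C fragments. Taccalonolides in DMSO:Cremophor diluted with water were given i.v. on days 1, 4, 6 plus a later dose (A, N) or days 8, 9, 11 (E). Mice were weighed and observed daily, and lethality was recorded per group.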

[25] = Antitumor activity against mouse 16/C cells allografted in mouse B6C3F1 assessed as decrease in tumor mass at 36 mg/kg, iv administered on days 1,4,6 and day 8 or 9 relative to control; assay type: functional; procedure, shortened: as §4

CC(=O)O[C@@H]1[C@H]2[C@H]3[C@H]([C@H](OC(C)=O)[C@H](OC(C)=O)[C@]2(C)[C@@H]2[C@@H]1[C@]1(C)C(=C[C@H]2C)OC(=O)[C@@]1(C)O)[C@]1(C)[C@H](C[C@@H]2O[C@@H]2[C@@H]1OC(C)=O)C(=O)[C@@H]3O [TACCALONOLIDE A]
Activity (Mus musculus [1]): -6.3%
LCK [2]: 1
Activity (HeLa [3]): Active
Time [4]: 4 days
inhibition (HeLa [5]): Active
IC50 (HeLa [6]): 594 nM
Activity (HeLa [7]): Active
T/C [8]: 0%
T/C [9]: 24%
LCK [10]: 4
Time [11]: 16 days
Activity (Mus musculus [12]): -16.7%
mortality [13]: 20%

CC(=O)O[C@H]1C[C@H]2[C@H]([C@@H]3[C@@H](O)[C@@H]4[C@H]([C@H](C)C=C5OC(=O)[C@@](C)(O)[C@@]54C)[C@]31C)[C@@H](O)C(=O)[C@H]1C[C@@H]3O[C@@H]3[C@H](OC(C)=O)[C@@]12C [TACCALONOLIDE N]
Activity (HeLa [14]): Active
Activity (Mus musculus [15]): -8.2%
Activity (HeLa [16]): Active
IC50 (HeLa [6]): 247 nM
inhibition (HeLa [17]): Active
LCK [18]: 1.25
T/C [19]: 43%
Time [20]: 5 days
LCK [21]: 0.25
Time [22]: 1 days
Activity (Mus musculus [23]): -2.1%
mortality at 288 h [24]: 0%
T/C [25]: 0%
